Experimental data reported in paper PMC3119707 (Reproduction (Cambridge, England), 2010).
Like-named read-outs stand apart in the source and are kept apart here.

Assays:
[1] = tested on: cGMP in mouse ovarian follicles; experiment: cGMP ELISA assay in isolated ovarian follicles; assay type: cell-based
Outline: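 Cultured mouse antral follicles (24–32 h, FSH, 3 mg/ml BSA), treated 1 h with LH (350 nM) or epiregulin (100 nM), or 1 h 500 nM test compound then 1 h test compound + LH. 12–20 unfrozen follicles washed in Ca/Mg-free PBS, sonicated in 0.1 M HCl (±1% Triton X-100), heated 95°C 2 min, stored −80°C, assayed by cGMP ELISA. Concentration approximated from 20 nl estimated cellular volume; mean ± s.e.m.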

[2] = target: ERK2 (Homo sapiens, UniProt P28482); experiment: In vitro kinase profiling, ERK2; assay type: biochemical; conditions: 1 μM AG1478
[3] = tested on: cGMP in mouse ovarian follicles; conditions: ref Vaccari et al. 2009, cited from earlier work
[4] = tested on: 110 kinases; experiment: In vitro kinase profiling panel; assay type: biochemical; conditions: for percent of activity remaining: 1 μM AG1478
[5] = target: T1, EGFR (Mus musculus, UniProt Q01279); experiment: Immunoblot of EGFR phosphorylation on tyrosine 1068 in follicles; assay type: cell-based; conditions: 500 nM AG1478, follicles stimulated with LH
[6] = target: EGFR kinase; conditions: read-out: IC50, EGFR kinase activity; in vitro; ref Levitzki & Gazit 1995; cited from earlier work
[7] = target: ERK1 (Homo sapiens, UniProt P27361); experiment: In vitro kinase profiling, ERK1; assay type: biochemical; conditions: 1 μM AG1478
[8] = tested on: follicle-enclosed oocytes; experiment: Nuclear envelope breakdown; assay type: cell-based, mouse
Outline: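 Meiotic resumption scored by viewing the oocyte nucleus through the follicle wall from above (20X/0.4 NA long working distance objective). Follicles from 23–24-day B6SJLF1 mice were cultured 24–32 h in FSH-containing, serum-free medium (3 mg/ml BSA), 37°C, 5% CO2, checked at 24 h, and only healthy prophase-arrested ones used. LH at 350 nM. Experiments discarded when <70% of LH controls reached NEBD by 5 h.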

[9] = tested on: gap junctions in mouse ovarian follicles; experiment: Gap junction permeability by Alexa Fluor 350 tracer injection; assay type: cell-based; conditions: for MG/IC fluorescence ratio as percent of the basal level: one hour treatment, LH 350 nM, epiregulin 100 nM
Outline: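 Antral follicles (~320–400 μm) from 23–24-day B6SJLF1 mice, cultured 24–32 h at 37°C, 5% CO2, in phenol-red-free MEMα with FSH and 3 mg/ml BSA; 1 h LH (350 nM) or epiregulin. Follicle-enclosed oocyte microinjected with 2.5 mM Alexa Fluor 350 (326 Da); two-photon imaging 20 min later; mural granulosa/inner cumulus fluorescence ratio; mean ± s.e.m., n = follicles.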

[10] = target: T1, EGFR; conditions: 500 nM AG1478, follicles stimulated with LH; ref Panigone et al. 2008; cited from earlier work
[11] = tested on: MAP kinase; conditions: 10 μM U0126; ref Norris et al. 2008; cited from earlier work
[12] = tested on: follicle-enclosed oocytes; conditions: U0126; ref Su et al., 2003; Norris et al. 2008; cited from earlier work
[13] = tested on: gap junctions in mouse ovarian follicles; conditions: 10 μM U0126; ref Norris et al. 2008; cited from earlier work

T1 sequence (Q01279 25-1210): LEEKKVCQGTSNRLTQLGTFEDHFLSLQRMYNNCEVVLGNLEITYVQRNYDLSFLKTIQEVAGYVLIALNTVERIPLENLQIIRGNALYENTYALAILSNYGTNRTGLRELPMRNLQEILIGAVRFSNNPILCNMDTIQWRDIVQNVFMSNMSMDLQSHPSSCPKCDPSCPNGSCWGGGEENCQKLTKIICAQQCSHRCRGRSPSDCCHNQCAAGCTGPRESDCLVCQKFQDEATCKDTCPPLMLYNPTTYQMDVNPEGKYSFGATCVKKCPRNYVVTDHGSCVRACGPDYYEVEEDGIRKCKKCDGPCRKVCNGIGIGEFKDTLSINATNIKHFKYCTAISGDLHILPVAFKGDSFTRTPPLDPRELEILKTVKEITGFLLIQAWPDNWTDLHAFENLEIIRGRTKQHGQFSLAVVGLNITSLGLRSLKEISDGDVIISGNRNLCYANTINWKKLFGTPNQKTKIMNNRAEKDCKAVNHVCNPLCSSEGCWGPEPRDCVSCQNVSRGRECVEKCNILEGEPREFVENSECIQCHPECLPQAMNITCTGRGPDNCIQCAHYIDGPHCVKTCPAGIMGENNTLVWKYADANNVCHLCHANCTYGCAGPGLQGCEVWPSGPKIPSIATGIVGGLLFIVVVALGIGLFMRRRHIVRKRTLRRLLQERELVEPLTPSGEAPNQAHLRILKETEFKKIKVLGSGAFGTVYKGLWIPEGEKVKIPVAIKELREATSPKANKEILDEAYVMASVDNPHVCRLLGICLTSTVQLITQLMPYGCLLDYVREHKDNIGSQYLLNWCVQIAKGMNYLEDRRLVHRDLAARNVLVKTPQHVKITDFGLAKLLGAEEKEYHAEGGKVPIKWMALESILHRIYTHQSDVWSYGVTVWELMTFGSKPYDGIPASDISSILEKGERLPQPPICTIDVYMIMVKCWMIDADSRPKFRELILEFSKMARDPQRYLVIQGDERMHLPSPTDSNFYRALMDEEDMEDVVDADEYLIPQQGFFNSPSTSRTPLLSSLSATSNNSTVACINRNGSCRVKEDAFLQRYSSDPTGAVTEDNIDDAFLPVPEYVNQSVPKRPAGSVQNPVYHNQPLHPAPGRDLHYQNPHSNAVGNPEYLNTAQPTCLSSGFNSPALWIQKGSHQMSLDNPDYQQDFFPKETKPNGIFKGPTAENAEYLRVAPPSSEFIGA
Sequence of ERK1 (P27361 whole entry, species assumed): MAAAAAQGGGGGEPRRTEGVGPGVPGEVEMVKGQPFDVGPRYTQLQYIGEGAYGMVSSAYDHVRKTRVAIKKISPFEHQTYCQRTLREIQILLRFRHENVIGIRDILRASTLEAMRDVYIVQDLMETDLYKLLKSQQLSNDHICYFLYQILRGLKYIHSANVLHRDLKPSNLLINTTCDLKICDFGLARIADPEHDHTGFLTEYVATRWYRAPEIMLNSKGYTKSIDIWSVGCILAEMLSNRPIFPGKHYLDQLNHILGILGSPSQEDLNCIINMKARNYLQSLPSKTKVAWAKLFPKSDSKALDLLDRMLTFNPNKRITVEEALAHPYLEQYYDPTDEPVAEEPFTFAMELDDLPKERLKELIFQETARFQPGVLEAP
Sequence of ERK2 (P28482 whole entry, species assumed): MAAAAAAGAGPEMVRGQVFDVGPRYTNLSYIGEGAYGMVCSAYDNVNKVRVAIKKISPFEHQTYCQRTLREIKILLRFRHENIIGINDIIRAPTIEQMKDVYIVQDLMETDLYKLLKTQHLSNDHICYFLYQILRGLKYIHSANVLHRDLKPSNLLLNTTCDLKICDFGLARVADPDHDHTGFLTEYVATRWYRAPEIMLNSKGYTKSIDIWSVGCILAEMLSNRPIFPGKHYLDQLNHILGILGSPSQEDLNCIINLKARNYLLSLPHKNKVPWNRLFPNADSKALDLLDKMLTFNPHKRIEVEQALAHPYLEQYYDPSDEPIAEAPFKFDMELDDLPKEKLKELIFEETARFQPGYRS

## COc1cc2ncnc(Nc3cccc(Cl)c3)c2cc1OC [AG1478]
[1]; 1 hour after LH in the presence of 500 nM AG1478
  cGMP as percent of the basal level: ~ 15%
[1]; 1 hour after LH in the presence of 500 nM AG1478 (1 hour pretreatment)
  follicle cGMP concentration: […]
[2]
  inhibition of ERK2: not inhibited
[3]; 500 nM AG1478
  effect on the cGMP decrease in response to LH: completely inhibited
[4]; seven of the 110 kinases tested
  percent of activity remaining: 30-50%
[4]; the other 101 kinases
  percent of activity remaining: > 50%
[4]; two of the 110 kinases tested
  percent of activity remaining: 10-20%
[4]; 101 out of the 110 kinases tested
  IC50: > 1000 nM
[5]
  LH-stimulated phosphorylation of the EGFR on tyrosine 1068: indistinguishable from the basal level without LH
[6]
  IC50: […]
[7]
  inhibition of ERK1: not inhibited
[8]; 500 nM AG1478 + LH, observed at 20 hours
  oocytes that had resumed meiosis: ~ 30%
[8]; 500 nM AG1478, observed at 6 hours
  effect on nuclear envelope breakdown in response to LH: completely inhibited
[9]; in the presence of 500 nM AG1478
  gap junction permeability after LH application: indistinguishable from that in an untreated follicle
[10]
  effect on LH-induced EGFR phosphorylation on tyrosine 1068: completely inhibits

## N#CC(=C(/N)Sc1ccccc1N)/C(C#N)=C(/N)Sc1ccccc1N [U0126]
[1]; 10 μM U0126, 1 hour pretreatment then 1 hour U0126 + LH
  effect on the cGMP decrease in response to LH: did not have any inhibitory effect
[11]
  effect on MAP kinase activation in response to LH: fully inhibit
[12]
  meiotic resumption in response to LH in the presence of inhibitor: causes meiotic resumption
[13]
  effect on gap junction closure in response to LH: completely inhibits

## epiregulin
[1]; 100 nM epiregulin, 1 hour, relative to LH
  part of the LH-induced follicle cGMP decrease caused by epiregulin: ~ 80%
[1]; 1 hour treatment with 100 nM epiregulin
  follicle cGMP concentration: ~ 600 nM
[8]; 100 nM epiregulin, by 4 hours
  oocytes that underwent nuclear envelope breakdown: Approximately 90%
[9]
  MG/IC fluorescence ratio as percent of the basal level: 32%

## luteinizing hormone [LH]
[1]; 1 hour after LH application
  cGMP as percent of the basal level: ~ 4%
[1]; 1 hour after LH application (350 nM), approximate
  follicle cGMP concentration: ~ 100 nM
[1]; 5 hours after LH application (350 nM), approximate
  follicle cGMP concentration: ~ 30 nM
[3]; 1 hour after LH application
  cGMP as percent of the basal level: 39%
[9]
  MG/IC fluorescence ratio as percent of the basal level: 9%
